Experimental data from ChEMBL document CHEMBL4622930, “Synthesis and biological evaluation of novel isothiazoloquinoline quinone analogues” (Bioorg Med Chem Lett, 2020).

Tests used:
MDA-MB-231 [1] = experiment: Antiproliferative activity against human MDA-MB-231 cells assessed as reduction in cell viability measured after 48 hrs MTT assay; type: functional, cell-based; conditions: MDA-MB-231, 48 h
How it was run: (§1)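 Cells (MDA-MB-231, MCF-7, MCF-10A, HT-29, A549) exposed to compounds for 48 h, then viability read by MTT. IC50 is the concentration giving 50% inhibition of viability. Means ± SD of three independent experiments.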

HT-29 = experiment: Antiproliferative activity against human HT-29 cells assessed as reduction in cell viability measured after 48 hrs MTT assay; type: functional, cell-based; conditions: HT-29, 48 h; how it was run: as §1
MCF7 = experiment: Antiproliferative activity against human MCF7 cells assessed as reduction in cell viability measured after 48 hrs MTT assay; type: functional, cell-based; conditions: MCF7, 48 h; how it was run: as §1
MCF-10A = experiment: Cytotoxicity against human MCF10A cells assessed as reduction in cell viability measured after 48 hrs MTT assay; type: cell-based; how it was run: as §1
[2] = target: NAD(P)H dehydrogenase [quinone] 1 (Homo sapiens) (UniProt P15559); experiment: Substrate activity at human NQO1 assessed as amount of NADH oxidation assessed per umol NQO1
Sequence of NAD(P)H dehydrogenase [quinone] 1 (Homo sapiens) (P15559 whole entry): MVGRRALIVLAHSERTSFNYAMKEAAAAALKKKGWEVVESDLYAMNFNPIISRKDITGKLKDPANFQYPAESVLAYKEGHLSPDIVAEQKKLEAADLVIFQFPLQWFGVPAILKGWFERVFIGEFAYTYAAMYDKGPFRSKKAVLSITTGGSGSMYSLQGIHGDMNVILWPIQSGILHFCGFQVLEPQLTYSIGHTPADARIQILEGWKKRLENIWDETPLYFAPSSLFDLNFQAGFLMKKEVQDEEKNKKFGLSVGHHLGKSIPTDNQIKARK
How it was run: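 Quinones at 20 μM coincubated with NADH with and without human NQO1. Rate of NADH oxidation measured.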

A549 [3] = experiment: Antiproliferative activity against human A549 cells assessed as reduction in cell viability measured after 48 hrs MTT assay; type: functional, cell-based; conditions: A549, 48 h; how it was run: as §1
A549 [4] = experiment: Induction of ROS generation in human A549 cells at 2 uM measured after 24 hrs by DCFH-DA probe based flow cytometry (reference value: 4.92 %); type: functional
[5] = target: Signal transducer and activator of transcription 3 (Homo sapiens) (UniProt P40763); experiment: Inhibition of STAT3 phosphorylation in human MDA-MB-231 cells measured after 2 hrs by Western blot analysis; type: cell-based
Sequence of Signal transducer and activator of transcription 3 (Homo sapiens) (P40763 whole entry): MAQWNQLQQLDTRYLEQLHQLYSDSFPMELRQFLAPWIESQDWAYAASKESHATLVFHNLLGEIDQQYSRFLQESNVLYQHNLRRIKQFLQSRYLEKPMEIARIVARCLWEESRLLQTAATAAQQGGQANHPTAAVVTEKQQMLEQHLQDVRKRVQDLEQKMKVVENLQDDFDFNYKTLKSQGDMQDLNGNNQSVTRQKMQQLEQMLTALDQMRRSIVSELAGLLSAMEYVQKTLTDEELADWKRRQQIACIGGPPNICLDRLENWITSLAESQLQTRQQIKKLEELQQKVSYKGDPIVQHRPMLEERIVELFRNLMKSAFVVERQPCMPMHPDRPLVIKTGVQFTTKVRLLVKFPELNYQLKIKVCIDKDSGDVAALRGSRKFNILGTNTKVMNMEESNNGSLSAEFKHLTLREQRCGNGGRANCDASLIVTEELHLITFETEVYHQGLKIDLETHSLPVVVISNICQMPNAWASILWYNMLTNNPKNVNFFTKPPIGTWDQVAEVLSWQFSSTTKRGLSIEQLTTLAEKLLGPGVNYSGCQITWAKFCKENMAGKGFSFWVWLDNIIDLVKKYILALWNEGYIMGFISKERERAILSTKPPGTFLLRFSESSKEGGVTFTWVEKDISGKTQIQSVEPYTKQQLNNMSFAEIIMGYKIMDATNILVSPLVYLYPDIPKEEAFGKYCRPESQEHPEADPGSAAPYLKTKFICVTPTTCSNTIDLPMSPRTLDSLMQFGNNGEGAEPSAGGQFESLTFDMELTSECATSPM
How it was run: (§2)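 MDA-MB-231 cells incubated for 2 h with test compound at 2, 4 or 8 μM, or with DMSO vehicle. Phospho-STAT3 and total STAT3 detected by western blot.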

A549 [6] = experiment: Induction of apoptosis in human A549 cells assessed as early apoptotic cells at 2 uM measured after 24 hrs by annexinV-FITC/propidium iodide staining based flow cytometry (reference value: 0.25 %); type: functional
A549 [7] = experiment: Induction of apoptosis in human A549 cells assessed as necrotic cells at 2 uM measured after 24 hrs by annexinV-FITC/propidium iodide staining based flow cytometry (reference value: 0.54 %); type: functional
A549 [8] = experiment: Induction of apoptosis in human A549 cells assessed as live cells at 1 uM measured after 24 hrs by annexinV-FITC/propidium iodide staining based flow cytometry (reference value: 95.5 %); type: functional
MDA-MB-231 [9] = experiment: Effect on total STAT3 level in human MDA-MB-231 cells at 2 to 8 uM measured after 2 hrs by Western blot analysis; type: cell-based; conditions: mda-mb-231, 2 h; how it was run: as §2
A549 [10] = experiment: Induction of apoptosis in human A549 cells assessed as late apoptotic cells at 2 uM measured after 24 hrs by annexinV-FITC/propidium iodide staining based flow cytometry (reference value: 3.70 %); type: functional
A549 [11] = experiment: Potency index, ratio of BBI608 activity to test compound activity for induction of apoptosis in human A549 cells measured after 24 hrs by annexinV-FITC/propidium iodide staining based flow cytometry; type: functional
How it was run: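 A549 cells given test compound or BBI608, each at 2 μM, for 24 h, then stained with Annexin V-FITC/propidium iodide for 15 min. Apoptosis rate by flow cytometry; the ratio compares rates at the same concentration.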

A549 [12] = experiment: Induction of apoptosis in human A549 cells assessed as live cells at 2 uM measured after 24 hrs by annexinV-FITC/propidium iodide staining based flow cytometry (reference value: 95.5 %); type: functional
A549 [13] = experiment: Induction of apoptosis in human A549 cells assessed as late apoptotic cells at 1 uM measured after 24 hrs by annexinV-FITC/propidium iodide staining based flow cytometry (reference value: 3.70 %); type: functional
A549 [14] = experiment: Induction of ROS generation in human A549 cells at 2 uM measured after 24 hrs by DCFH-DA probe based flow cytometry relative to BBI608; type: functional
A549 [15] = experiment: Induction of apoptosis in human A549 cells measured after 24 hrs by annexinV-FITC/propidium iodide staining based flow cytometry; type: functional, cell-based
A549 [16] = experiment: Induction of apoptosis in human A549 cells assessed as necrotic cells at 1 uM measured after 24 hrs by annexinV-FITC/propidium iodide staining based flow cytometry (reference value: 0.54 %); type: functional
A549 [17] = experiment: Induction of apoptosis in human A549 cells assessed as early apoptotic cells at 1 uM measured after 24 hrs by annexinV-FITC/propidium iodide staining based flow cytometry (reference value: 0.25 %); type: functional

Row | Compound | IC50 (MDA-MB-231 [1]) [µM] | IC50 (HT-29) [µM] | IC50 (MCF7) [µM] | IC50 (MCF-10A) [µM] | Activity [2] [µmol/min] | IC50 (A549 [3]) [µM] | Activity (A549 [4]) [%] | inhibition [5] | Activity (A549 [6]) [%] | Activity (A549 [7]) [%] | Activity (A549 [8]) [%] | Activity (MDA-MB-231 [9]) | Activity (A549 [10]) [%] | Ratio (A549 [11]) | Activity (A549 [12]) [%] | Activity (A549 [13]) [%] | Ratio (A549 [14]) | Activity (A549 [15]) | Activity (A549 [16]) [%] | Activity (A549 [17]) [%]
1 | COc1ccc(-c2nsc3c2C(=O)c2cccc(OC)c2C3=O)cc1 | > 40 | > 40 | > 40 | > 40 | 18 | > 40 |  |  |  |  |  |  |  |  |  |  |  |  |  | 
2 | COc1cccc2c1C(=O)c1snc(-c3ccccc3)c1C2=O | 22 | 28.8 | 12.1 | 24.6 | 14.6 | > 40 |  |  |  |  |  |  |  |  |  |  |  |  |  | 
3 | O=C1c2ccccc2C(=O)c2c(-c3ccccc3)nsc21 | 10.3 | 18.8 | > 40 | 17.6 | 5.59 | 27.5 |  |  |  |  |  |  |  |  |  |  |  |  |  | 
4 | Cc1nsc2c1C(=O)c1cccnc1C2=O | 0.23 | 3.03 | 0.64 | 0.88 | 180 | 1.69 |  |  |  |  |  |  |  |  |  |  |  |  |  | 
5 | COc1ccc(-c2nsc3c2C(=O)c2c(OC)cccc2C3=O)cc1 | > 40 | > 40 | > 40 | > 40 | 8.75 | > 40 | 7.19 |  |  |  |  |  |  |  |  |  |  |  |  | 
6 | CCc1nsc2c1C(=O)c1cccc(O)c1C2=O | 5.81 | 3.8 | 3.31 | 3.02 | 112 | 2.83 |  |  |  |  |  |  |  |  |  |  |  |  |  | 
7 | Cc1nsc2c1C(=O)c1ncccc1C2=O | 0.26 | 1.52 | 0.31 | 0.13 | 219 | 3.28 | 57.5 | Dose-dependent effect | 0.33 | 1.49 | 92.7 | Non-Toxic | 13.4 | 2.5 | 84.8 | 6.53 | 3 | Dose-dependent effect | 0.59 | 0.17
8 | CC(=O)c1cc2c(o1)C(=O)c1ccccc1C2=O [NAPABUCASIN] | 1.29 | 0.14 | 0.63 | 0.54 | 170 | 6.69 | 23.5 |  | 0.16 | 0.45 |  |  | 4.98 |  | 94.4 |  |  |  |  | 
9 | CCc1nsc2c1C(=O)c1ncccc1C2=O | 1.53 | 0.91 | 0.36 | 0.17 | 91.8 | 1.38 |  |  |  |  |  |  |  |  |  |  |  |  |  | 
10 | COc1ccc(-c2nsc3c2C(=O)c2cccnc2C3=O)cc1 | 0.73 | 40 | 1.82 | 1.96 | 209 | 2.77 |  |  |  |  |  |  |  |  |  |  |  |  |  | 
11 | COc1ccc(-c2nsc3c2C(=O)c2cccc(O)c2C3=O)cc1 | 1.46 | 3.88 | 1.41 | 1.51 | 38.9 | 4.8 |  |  |  |  |  |  |  |  |  |  |  |  |  | 
12 | CCc1nsc2c1C(=O)c1c(O)cccc1C2=O | 2.72 | 1.66 | 0.71 | 3.06 | 97.2 | 1.38 |  |  |  |  |  |  |  |  |  |  |  |  |  | 
13 | Cc1nsc2c1C(=O)c1ccccc1C2=O | 1.65 | 2.67 | 4.09 | 1.11 | 68 | 1.71 |  |  |  |  |  |  |  |  |  |  |  |  |  | 
14 | Cc1nsc2c1C(=O)c1cccc(O)c1C2=O | 2.67 | 1.41 | 1.58 | 1.37 | 122 | 1.36 |  |  |  |  |  |  |  |  |  |  |  |  |  | 
15 | Cc1nsc2c1C(=O)c1c(O)cccc1C2=O | 1.67 | 1.62 | 0.92 | 0.92 | 122 | 1.96 |  |  |  |  |  |  |  |  |  |  |  |  |  | 
16 | CCc1nsc2c1C(=O)c1cccnc1C2=O | 0.34 | 2.06 | 1.11 | 0.59 | 28.4 | 1.51 |  |  |  |  |  |  |  |  |  |  |  |  |  | 
17 | O=C1c2ncccc2C(=O)c2c(-c3ccccc3)nsc21 | 0.4 | 1.2 | 0.26 | 0.88 | 174 | 0.81 |  |  |  |  |  |  |  |  |  |  |  |  |  | 
18 | O=C1c2cccnc2C(=O)c2c(-c3ccccc3)nsc21 | 0.66 | 2.03 | 0.46 | 0.17 | 175 | 1.35 |  |  |  |  |  |  |  |  |  |  |  |  |  | 
19 | CCc1nsc2c1C(=O)c1ccccc1C2=O | 2.59 | 2.92 | 2.34 | 1.13 | 122 | 0.7 |  |  |  |  |  |  |  |  |  |  |  |  |  | 
20 | COc1ccc(-c2nsc3c2C(=O)c2ccccc2C3=O)cc1 | 35.2 | 36.8 | 37.5 | 29.3 | 7.29 | > 40 |  |  |  |  |  |  |  |  |  |  |  |  |  | 
